Measured values from PMC2141641 (The Journal of Cell Biology, 1997).

Columns and labels:
[1] = system: CD36–GST fusion protein FP298-439; design: species or system human; settings: 125I–TSP-1 20 μg/ml; equal to binding in the presence of 5 mM EDTA; n = 5
Summary of the method: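 GST–CD36 fusion protein was coated overnight at 4°C at 10 μg/ml in carbonate buffer, pH 9.8 (200–280 ng/well). Wells were washed with TBS-T and blocked with TBS-T/0.5% BSA. 125I–TSP-1 (20 μg/ml; 0.5–1 mCi/mg) in TBS-T was incubated 2 h at 22°C. Wells were washed and bound counts measured by gamma counting. 5 mM EDTA defined nonspecific binding.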

[2] = system: Bovine adrenal capillary endothelial cells (BCECs); experiment: Endothelial cell migration assay, BCECs; type: cell-based; settings: TSP-1 2 nM; fusion protein preincubated 2 h at 4°C; migration 4 h at 37°C
Summary of the method: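 Bovine adrenal capillary cells (DME, 10% donor calf serum, 1% endothelial mitogen; passage 15) were starved overnight in DME/0.1% BSA. 3 × 10^4 cells/well were attached 2 h at 37°C to a gelatinized membrane in an inverted Boyden chamber, then reinverted. GST–CD36 fusion proteins were preincubated with 2 nM TSP-1, warmed to room temperature, and added to the top wells. Migration to bFGF ran 4 h at 37°C. Migrated cells/10 high-power fields counted; normalized to bFGF minus background.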

TSP-1 = settings: ref Pearce et al., 1995; cited from earlier work

TSP-1 binding to immobilized fusion protein (in words) [1]: only background binding
B1: FP298-439: control fusion protein unable to bind TSP-1 spanning CD36 amino acids 298–439 (protein)
chain: KAFASPVENPDNYCFCTEKIISKNCTSYGVLDISKCKEGRPVYISLPHFLYASPDVSEPIDGLNPNEEEHRTYLDIEPITGFTLQFAKRLQVNLLVKPSEKIQVLKNLKRNYIVPILWLNETGTIGDEKANMFRSQVTGKIN
modifications: left off: GST, end not stated, kept
block of TSP-1 inhibition of bFGF-induced migration [2]: ineffective | binding of fusion protein to TSP-1 (TSP-1): unable to bind TSP-1
